This note sets out measurements from ChEMBL document CHEMBL1121537, “Anticoccidial derivatives of 6-azauracil. 3. Synthesis, high activity, and short plasma half-life of 1-phenyl-6-azauracils containing sulfonamide substituents” (J Med Chem, 1980).

The species named for data set [1] is Gallus gallus. The data set can be described thus: Minimum effective concentration required to prevent formation of detectable lesions in Eimeria tenella infected leghorn cockerels; Value ranges from 60-120. It counts as functional. The method in brief: (§1)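 Leghorn cockerels infected with Eimeria tenella, screened by a modified version of a published screening method. The minimum effective concentration, in ppm, is the lowest level that prevents detectable lesions.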

The test system of data set [2] is Eimeria necatrix. The data set can be described thus: The compound was evaluated for the variations in the vulnerability to Eimeria necatrix. Type of data set: functional. The note with it: read-out: MEC.
For data set [3], the system named is Eimeria tenella. The data set can be described thus: Minimum effective concentration required to prevent formation of detectable lesions in Eimeria tenella infected leghorn cockerels. To be noted: read-out: MEC. It counts as functional. The method in brief: as §1
Data set [4] has as its system Gallus gallus. The data set can be described thus: Plasma level measured 3h after oral administration of 4-5 mg/kg body weight in young cockerels. It counts as functional, organism-based. In short, it runs like this:
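Young cockerels, about 10 days old, given 4-5 mg/kg body weight orally; drug level in plasma measured 3 h after dosing, in mcg/mL.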

Data set [5] concerns Eimeria acervulina. The data set can be described thus: The compound was evaluated for the variations in the vulnerability to Eimeria acervulina. The note with it: read-out: MEC. Type of data set: functional.
The nature of data set [6]: Half life in plasma of young cockerels. It counts as ADME, organism-based, Gallus gallus. To be noted: male, chicken. In short, it runs like this: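 Plasma half-life in young cockerels, about 10 days old, determined by a previously described method.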
In data set [7] the test system is Eimeria tenella. The data set can be described thus: The compound was evaluated for the variations in the vulnerability to Eimeria tenella. It counts as functional. To be noted: read-out: MEC.
Data set [8] concerns Eimeria brunetti. The data set can be described thus: The compound was evaluated for the variations in the vulnerability to Eimeria brunetti. Type of data set: functional. To be noted: read-out: MEC.

Consider `CN(Cc1ccccc1)S(=O)(=O)c1ccc(-n2ncc(=O)[nH]c2=O)cc1Cl`, for which, in data set [1], the MEC is on record as 60 p.p.m.

By half-life is commonly meant how long it takes for the measured level to halve. Lower therefore signals rapid decline. On to `Cc1cc(-n2ncc(=O)[nH]c2=O)cc(C)c1S(=O)(=O)N1CCOCC1`, for which the minimal effective concentration in data set [2] came out at 15 µg/mL; in data set [3], 15 µg/mL; in data set [5], 50 µg/mL; in data set [7] it was 15 µg/mL; in data set [8], 30 µg/mL. In addition, the Plasma level in data set [4] is 0.95 µg/mL. In addition, the half-life in data set [6] is 1.5 h.
